Measurements published in ChEMBL document CHEMBL1135602 (J Med Chem, 2002).

molecular target: Bifunctional dihydrofolate reductase-thymidylate synthase (Plasmodium falciparum K1, UniProt P13922, S108N); experiment: Inhibition of the S108N mutant of dihydrofolate reductase (DHFR); conditions: not given
Outline: (§1)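 Assay at 25 °C: 50 mM TES pH 7.0, 75 mM β-mercaptoethanol, 1 mg/mL BSA, 100 µM H2folate and 100 µM NADPH. NADPH oxidation followed at 340 nm. Ki derived from IC50 as Ki(1+[S]/Km), assuming competitive inhibition.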

Sequence of Bifunctional dihydrofolate reductase-thymidylate synthase (Plasmodium falciparum K1, UniProt P13922, S108N) (P13922 whole entry, looked up, stated change not applied): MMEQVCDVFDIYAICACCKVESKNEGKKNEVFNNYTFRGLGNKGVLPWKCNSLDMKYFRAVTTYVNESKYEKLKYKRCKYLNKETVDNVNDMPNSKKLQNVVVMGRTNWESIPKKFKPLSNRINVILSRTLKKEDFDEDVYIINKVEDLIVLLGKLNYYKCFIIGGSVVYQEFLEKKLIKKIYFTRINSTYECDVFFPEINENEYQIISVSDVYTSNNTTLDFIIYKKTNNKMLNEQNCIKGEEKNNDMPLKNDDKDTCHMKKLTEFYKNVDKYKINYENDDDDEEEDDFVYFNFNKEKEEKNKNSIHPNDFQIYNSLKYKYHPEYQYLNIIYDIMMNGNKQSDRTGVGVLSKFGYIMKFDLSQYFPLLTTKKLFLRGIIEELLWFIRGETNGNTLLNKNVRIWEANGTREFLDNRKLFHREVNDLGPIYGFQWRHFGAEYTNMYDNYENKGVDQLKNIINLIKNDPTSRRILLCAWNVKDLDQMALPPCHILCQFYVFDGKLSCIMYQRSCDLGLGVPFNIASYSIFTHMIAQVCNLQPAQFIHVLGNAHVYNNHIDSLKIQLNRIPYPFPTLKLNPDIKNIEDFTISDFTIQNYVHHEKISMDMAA

**Q.** Which Ki does the source give for `Cc1nc(N)nc(N)c1-c1ccccc1` here?
**A.** The Ki was 25.6 nM.

**Q.** Which Ki does the source give for `CCOc1c(Br)cc(-c2c(N)nc(N)nc2CC)cc1Br` here?
**A.** Its Ki is 415 nM.

**Q.** With `CCc1nc(N)nc(N)c1-c1cccc(Cl)c1` as the compound, how does the Ki read?
**A.** The Ki was 1.6 nM.

**Q.** With `Nc1ncc(-c2ccccc2)c(N)n1` as the compound, how does the Ki read?
**A.** The Ki was 81 nM.

**Q.** With `Nc1nc(N)c(-c2cccc(Cl)c2)c(CCCc2ccccc2)n1` as the compound, how does the Ki read?
**A.** Its Ki is 3 nM.

**Q.** Which Ki does the source give for `COc1cc(Cc2cnc(N)nc2N)cc(OC)c1OCc1ccccc1` here?
**A.** Its Ki is 61.9 nM.

**Q.** With `COc1cc(COc2cc(Cc3cnc(N)nc3N)ccc2OCc2ccccc2)cc(OC)c1OC` as the compound, how does the Ki read?
**A.** The Ki was 180 nM.

molecular target: Bifunctional dihydrofolate reductase-thymidylate synthase (Plasmodium falciparum K1) (UniProt P13922); experiment: Inhibition of the wild-type dihydrofolate reductase (DHFR) relative to Tmp; conditions: not given
Outline: (§2)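 Assayed at 25 °C in 50 mM TES pH 7.0, 75 mM β-mercaptoethanol, 1 mg/mL BSA, with 100 µM H2folate and 100 µM NADPH. A340 was followed. Ki was derived from IC50 = Ki(1+[S]/Km), assuming competitive inhibition.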

Sequence of Bifunctional dihydrofolate reductase-thymidylate synthase (Plasmodium falciparum K1) (P13922 whole entry, looked up): as the sequence (P13922 whole entry, looked up, stated change not applied) above

**Q.** Which Relative activity does the source give for `COc1cc(COc2cc(Cc3cnc(N)nc3N)ccc2OCc2ccccc2)cc(OC)c1OC` here?
**A.** Its Relative activity is 1.2.

molecular target: Bifunctional dihydrofolate reductase-thymidylate synthase (Plasmodium falciparum K1) (UniProt P13922); experiment: Inhibition of S108N mutant dihydrofolate reductase (DHFR)relative to Tmp; conditions: not given; outline: as §2

**Q.** For `COc1cc(COc2cc(Cc3cnc(N)nc3N)ccc2OCc2ccccc2)cc(OC)c1OC`, which Relative activity is on record?
**A.** The Relative activity was 1.4.

test system: not listed separately; experiment: Safety ratio is cytotoxicity to KB cells/IC50 K1.; assay type: toxicity, cell-based; conditions: human, KB cells (epidermoid carcinoma); read-out: Safety ratio
Outline: (§3)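 Ratio of the cytotoxicity IC50 (vero, KB or BC cells, Skehan protocol) to the antiplasmodial IC50 against K1CB1 (C59R+S108N DHFR). […] Label was added at 24 h and cultures ran a further 18-24 h. Final DMSO was 0.1%.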

**Q.** With `CCc1nc(N)nc(N)c1-c1cccc(Cl)c1` as the compound, how does the selectivity ratio read?
**A.** Its selectivity ratio is […].

molecular target: Bifunctional dihydrofolate reductase-thymidylate synthase (Plasmodium falciparum K1) (UniProt P13922); experiment: Inhibition of mutant C59R+S108N dihydrofolate reductase (DHFR) relative to Pyr; conditions: not given

**Q.** For `Cc1nc(N)nc(N)c1-c1ccccc1`, which Relative activity is on record?
**A.** The Relative activity was 0.7.

**Q.** Which Relative activity does the source give for `CCOc1c(Br)cc(-c2c(N)nc(N)nc2CC)cc1Br` here?
**A.** Its Relative activity is 9.9.

**Q.** For `Nc1ncc(-c2ccccc2)c(N)n1`, which Relative activity is on record?
**A.** The Relative activity was 1.4.

molecular target: Bifunctional dihydrofolate reductase-thymidylate synthase (Plasmodium falciparum K1) (UniProt P13922); experiment: Inhibition of the C59R+S108N mutant of dihydrofolate reductase (DHFR)relative to Tmp; conditions: not given; outline: as §2

**Q.** Which Relative activity does the source give for `COc1cc(COc2cc(Cc3cnc(N)nc3N)ccc2OCc2ccccc2)cc(OC)c1OC` here?
**A.** The Relative activity was 2.1.

test system: KB; experiment: Cytotoxicity against human epidermoid carcinoma KB cell.; assay type: functional, cell-based; conditions: not given

**Q.** Which IC50 does the source give for `CCc1nc(N)nc(N)c1-c1cccc(Cl)c1` here?
**A.** Its IC50 is 46000 nM.

test system: Plasmodium falciparum; experiment: In vitro antiplasmodial activity (IC50) against Plasmodium falciparum wtTM4/8.2; assay type: functional, organism-based; conditions: not given

**Q.** For `Cc1nc(N)nc(N)c1-c1ccccc1`, which IC50 is on record?
**A.** Its IC50 is 7400 nM.

**Q.** Which IC50 does the source give for `CCOc1c(Br)cc(-c2c(N)nc(N)nc2CC)cc1Br` here?
**A.** Its IC50 is 3700 nM.

**Q.** With `CCc1nc(N)nc(N)c1-c1cccc(Cl)c1` as the compound, how does the IC50 read?
**A.** Its IC50 is 400 nM.

**Q.** With `Nc1ncc(-c2ccccc2)c(N)n1` as the compound, how does the IC50 read?
**A.** The IC50 was 20900 nM.

**Q.** Which IC50 does the source give for `Nc1nc(N)c(-c2cccc(Cl)c2)c(CCCc2ccccc2)n1` here?
**A.** The IC50 was 700 nM.

**Q.** For `COc1cc(Cc2cnc(N)nc2N)cc(OC)c1OCc1ccccc1`, which IC50 is on record?
**A.** Its IC50 is 4200 nM.

**Q.** Which IC50 does the source give for `COc1cc(COc2cc(Cc3cnc(N)nc3N)ccc2OCc2ccccc2)cc(OC)c1OC` here?
**A.** Its IC50 is 19000 nM.

test system: not listed separately; experiment: Safety ratio is cytotoxicity to vero cells/IC50 K1.; assay type: toxicity, cell-based; conditions: monkey, read-out: Safety ratio; outline: as §3

**Q.** With `CCc1nc(N)nc(N)c1-c1cccc(Cl)c1` as the compound, how does the selectivity ratio read?
**A.** The selectivity ratio was […].

test system: Bifunctional dihydrofolate reductase-thymidylate synthase (Plasmodium falciparum K1), P13922 [UNDEFINED MUTATION]; experiment: Ratio of Inhibition of the C59R+S108N mutant of dihydrofolate reductase (DHFR) to inhibition of wild type dihydrofolate reductase.; conditions: not given
Sequence (P13922 whole entry, looked up, stated change not applied): as above

**Q.** With `Cc1nc(N)nc(N)c1-c1ccccc1` as the compound, how does the Ratio read?
**A.** The Ratio was 3.4.

**Q.** With `CCOc1c(Br)cc(-c2c(N)nc(N)nc2CC)cc1Br` as the compound, how does the Ratio read?
**A.** Its Ratio is 76.3.

**Q.** For `Nc1ncc(-c2ccccc2)c(N)n1`, which Ratio is on record?
**A.** The Ratio was 1.8.

**Q.** Which Ratio does the source give for `Nc1nc(N)c(-c2cccc(Cl)c2)c(CCCc2ccccc2)n1` here?
**A.** The Ratio was 3.5.

**Q.** Which Ratio does the source give for `COc1cc(COc2cc(Cc3cnc(N)nc3N)ccc2OCc2ccccc2)cc(OC)c1OC` here?
**A.** Its Ratio is 41.5.

molecular target: Bifunctional dihydrofolate reductase-thymidylate synthase (Plasmodium falciparum K1) (UniProt P13922); experiment: Inhibition of Plasmodium falciparum wild-type dihydrofolate reductase (DHFR) relative to Pyrimethamine.; conditions: not given

**Q.** For `Cc1nc(N)nc(N)c1-c1ccccc1`, which Relative activity is on record?
**A.** Its Relative activity is 18.2.

**Q.** For `CCOc1c(Br)cc(-c2c(N)nc(N)nc2CC)cc1Br`, which Relative activity is on record?
**A.** Its Relative activity is 11.7.

**Q.** For `Nc1ncc(-c2ccccc2)c(N)n1`, which Relative activity is on record?
**A.** The Relative activity was 69.8.

**Q.** For `Nc1nc(N)c(-c2cccc(Cl)c2)c(CCCc2ccccc2)n1`, which Relative activity is on record?
**A.** Its Relative activity is 2.

test system: Bifunctional dihydrofolate reductase-thymidylate synthase (Plasmodium falciparum K1), P13922 [UNDEFINED MUTATION]; experiment: Ratio of Inhibition of the S108N mutant of dihydrofolate reductase (DHFR) to inhibition of wild type dihydrofolate reductase.; conditions: not given

**Q.** Which Ratio does the source give for `Cc1nc(N)nc(N)c1-c1ccccc1` here?
**A.** The Ratio was 2.3.

**Q.** For `CCOc1c(Br)cc(-c2c(N)nc(N)nc2CC)cc1Br`, which Ratio is on record?
**A.** Its Ratio is 59.3.

**Q.** For `Nc1ncc(-c2ccccc2)c(N)n1`, which Ratio is on record?
**A.** The Ratio was 1.9.

**Q.** Which Ratio does the source give for `Nc1nc(N)c(-c2cccc(Cl)c2)c(CCCc2ccccc2)n1` here?
**A.** The Ratio was 2.5.

**Q.** With `COc1cc(COc2cc(Cc3cnc(N)nc3N)ccc2OCc2ccccc2)cc(OC)c1OC` as the compound, how does the Ratio read?
**A.** Its Ratio is 2.5.

test system: not listed separately; experiment: Safety ratio is cytotoxicity to KB cells/IC50 TM4.; assay type: toxicity, cell-based; conditions: human, KB cells (epidermoid carcinoma); read-out: Safety ratio
Outline: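 Ratio of the cytotoxicity IC50 (KB or BC cells, Skehan protocol) to the antiplasmodial IC50 against TM4/8.2 (wild-type DHFR). […] Label was added after 24 h and cultures ran a further 18-24 h.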

**Q.** For `CCc1nc(N)nc(N)c1-c1cccc(Cl)c1`, which selectivity ratio is on record?
**A.** Its selectivity ratio is […].

test system: Plasmodium falciparum; experiment: Safety ratio as cytotoxicity in vero cells relative to IC50 TM4; assay type: functional; conditions: not given

**Q.** For `CCc1nc(N)nc(N)c1-c1cccc(Cl)c1`, which Safety ratio is on record?
**A.** Its Safety ratio is […].

test system: BC; experiment: Cytotoxicity against human breast cancer cells.; assay type: functional, cell-based; conditions: not given

**Q.** Which IC50 does the source give for `CCc1nc(N)nc(N)c1-c1cccc(Cl)c1` here?
**A.** The IC50 was 25000 nM.

molecular target: Bifunctional dihydrofolate reductase-thymidylate synthase (Plasmodium falciparum K1) (UniProt P13922); experiment: Inhibition of mutant S108N dihydrofolate reductase (DHFR) relative to Pyr; conditions: not given

**Q.** Which Relative activity does the source give for `Cc1nc(N)nc(N)c1-c1ccccc1` here?
**A.** The Relative activity was 0.9.

**Q.** For `CCOc1c(Br)cc(-c2c(N)nc(N)nc2CC)cc1Br`, which Relative activity is on record?
**A.** Its Relative activity is 14.5.

**Q.** For `Nc1ncc(-c2ccccc2)c(N)n1`, which Relative activity is on record?
**A.** The Relative activity was 2.8.

molecular target: Bifunctional dihydrofolate reductase-thymidylate synthase (Plasmodium falciparum K1, UniProt P13922); experiment: Inhibition of the C59R+S108N mutant of dihydrofolate reductase (DHFR); conditions: not given; outline: as §1
Sequence (P13922 whole entry): as the sequence (P13922 whole entry, looked up, stated change not applied) above

**Q.** With `Cc1nc(N)nc(N)c1-c1ccccc1` as the compound, how does the Ki read?
**A.** The Ki was 36.7 nM.

**Q.** With `CCOc1c(Br)cc(-c2c(N)nc(N)nc2CC)cc1Br` as the compound, how does the Ki read?
**A.** Its Ki is 535 nM.

**Q.** For `Nc1ncc(-c2ccccc2)c(N)n1`, which Ki is on record?
**A.** The Ki was 76.2 nM.

**Q.** Which Ki does the source give for `Nc1nc(N)c(-c2cccc(Cl)c2)c(CCCc2ccccc2)n1` here?
**A.** The Ki was 4.2 nM.

**Q.** With `COc1cc(Cc2cnc(N)nc2N)cc(OC)c1OCc1ccccc1` as the compound, how does the Ki read?
**A.** The Ki was 71.9 nM.

**Q.** With `COc1cc(COc2cc(Cc3cnc(N)nc3N)ccc2OCc2ccccc2)cc(OC)c1OC` as the compound, how does the Ki read?
**A.** Its Ki is 503 nM.

test system: Vero; experiment: Cytotoxicity by the selective inhibition against African green monkey kidney […] (vero cells).; assay type: functional, cell-based; conditions: Chlorocebus sabaeus

**Q.** For `CCc1nc(N)nc(N)c1-c1cccc(Cl)c1`, which IC50 is on record?
**A.** The IC50 was 7000 nM.

test system: Plasmodium falciparum; experiment: IC50 ratio against Plasmodium falciparum K1CB1/TM4; assay type: functional; conditions: not given

**Q.** For `Cc1nc(N)nc(N)c1-c1ccccc1`, which Ratio is on record?
**A.** Its Ratio is 4.2.

**Q.** For `CCOc1c(Br)cc(-c2c(N)nc(N)nc2CC)cc1Br`, which Ratio is on record?
**A.** The Ratio was 4.7.

**Q.** With `Nc1ncc(-c2ccccc2)c(N)n1` as the compound, how does the Ratio read?
**A.** Its Ratio is 0.9.

**Q.** For `Nc1nc(N)c(-c2cccc(Cl)c2)c(CCCc2ccccc2)n1`, which Ratio is on record?
**A.** The Ratio was 4.3.

**Q.** With `COc1cc(Cc2cnc(N)nc2N)cc(OC)c1OCc1ccccc1` as the compound, how does the Ratio read?
**A.** Its Ratio is 7.1.

**Q.** Which Ratio does the source give for `COc1cc(COc2cc(Cc3cnc(N)nc3N)ccc2OCc2ccccc2)cc(OC)c1OC` here?
**A.** The Ratio was 0.9.
